In the array DNA melting data of Ke et al. (doi:10.1101/2024.01.08.574731):

Experiments:
[1] = folding enthalpy; higher = less favourable; fluorescence melt of hairpins on a sequencing array, two-state fit; settings: sodium 0.088 M
Outline: (§1)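 In 50 mM Na-HEPES pH 8.0 containing 25 mM NaCl, hairpins from the library on a sequenced MiSeq flow cell were imaged for Cy3 fluorescence at 2.5 °C steps up to 60 °C, with Cy3 and quencher oligos annealed. After normalisation to pre-quench Cy3 and to control constructs, two-state fits with bootstrapping gave melting temperature and folding enthalpy. Four replicates were combined by inverse-variance weighting, and fitted temperatures were shifted up by 9.35 °C to match UV melts.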

[2] = melting temperature; fluorescence melt of hairpins on a sequencing array, two-state fit, raised by 9.35 °C to match UV melts; settings: sodium 0.088 M
Outline: as §1

Sequence | folding enthalpy [1] [kcal/mol] | Tm [2] [°C]
GGCGCCGAAAGGCTGGCC ((((((....)))..))) | -22.3 | 62.3
GGCGCCGGAAACGACGCC ((((.((....)).)))) | -33.6 | 66.4
GGCGCCGGAAACGGCACC ((.((((....)))).)) | -26.8 | 60.5
GGCGCGACGAAAGTCGCC (((..(((....)))))) | -5.55 | 51.9
GGCGCGCCGAAAGGCGCC (((..(((....)))))) | -4.97 | 44.5
GGCGCGGGAAACCACGCC ((((.((....)).)))) | -48.2 | 61
GGCGCGTCGAAAGACGCC (((..(((....)))))) | -7.03 | 47.8
GGCGCTCGAAAGAGAGCC (((.(((....))).))) | -36.8 | 67.2
GGCGCTGGAAACAGCGTC (.(((((....))))).) | -23 | 65.9
GGCGGACGAAAGTCGGCC (((.(((....))).))) | -39.2 | 69.3
GGCGGCGAAAGCCAGGCC ((((((....)))..))) | -18.8 | 62
GGCGGCGAAAGCCGAGCC ((((((....)))..))) | -12.3 | 58
GGCGGCGAAAGCCTCGCC ((((((....)))..))) | -20.8 | 55.4
GGCGGCGAAAGCCTGCC ((((((....))).))) | -18.9 | 68.5
GGCGGCGAAAGCCTTGCC ((((((....)))..))) | -19.2 | 55.1
GGCGGCTCGAAAGAGGCC (((..(((....)))))) | -11.4 | 51.6
GGCGGGGCGAAAGCCGCC (((..(((....)))))) | -19.9 | 68.6
GGCGGGGGAAACCCCACC ((.((((....)))).)) | -27.7 | 56.1
GGCGGGTCGAAAGACGCC (((..(((....)))))) | -24.8 | 58
GGCGGTGGAAACATCGCC ((((.((....)).)))) | -38.6 | 63.1
GGCGTACGAAAGTATGCC (((.(((....))).))) | -41.9 | 65.5
GGCGTCACGAAAGTGGCC (((..(((....)))))) | -15.2 | 50.3
GGCGTCGAAAGACAAGCC ((((((....)))..))) | -43.4 | 55.2

Sequence | folding enthalpy [1] [kcal/mol] | Tm [2] [°C]
GGCGTCGAAAGACAGGCC ((((((....)))..))) | -31.3 | 55
GGCGTCGCGAAAGCGGCC (((..(((....)))))) | -13 | 58.7
GGCGTCGGAAACGATGCC (((.(((....))).))) | -38.2 | 65.7
GGCGTCGGAAACGGCGTC (.((.((....)).)).) | -27.7 | 53.9
GGCGTTACGAAAGTAGCC (((..(((....)))))) | -39.7 | 55
GGCGTTCCGAAAGGAGCC (((..(((....)))))) | -20.5 | 51.7
GGCGTTCGAAAGAAGCC (((.(((....)))))) | -23.2 | 50.8
GGCGTTCGAAAGAAGGCC (((.(((....))).))) | -39.4 | 61.1
GGCGTTGCGAAAGCAGCC (((..(((....)))))) | -32.3 | 63.1
GGCTAACGAAAGTTGCC (((.(((....)))))) | -30 | 54
GGCTAAGGAAACCTAGCC (((((.(....).))))) | -31.5 | 46.6
GGCTAAGGAAACTTAGCC (((((((....))))))) | -37.7 | 60.8
GGCTACACGAAAGTGGCC (((..(((....)))))) | -24.3 | 51.6
GGCTACGAAAGTAAGGCC ((((((....)))..))) | -23.3 | 48.2
GGCTACGAAAGTACGCC ((((((....))).))) | -33.4 | 53.5
GGCTACGAAAGTAGAGCC ((((((....)))..))) | -20 | 49.5
GGCTACGAAAGTATCGCC ((((((....)))..))) | -22.5 | 40.6
GGCTACGGAAACGTGGCC (((.(((....))).))) | -47.4 | 60.1
GGCTAGACGAAAGTCGCC (((..(((....)))))) | -25.2 | 53.4
GGCTATGAAAATAGCC ((((((....)))))) | -45.7 | 59.1
GGCTATGGAAACATAGCC (((((((....))))))) | -37.6 | 66.1
GGCTATGGAAACATGGTC (.(.(((....))).).) | -23.9 | 35.7
GGCTATGGAAACGTAGCC (((((.(....).))))) | -46 | 52.6

Sequence | folding enthalpy [1] [kcal/mol] | Tm [2] [°C]
GGCTATGGAAACGTAGTC (.(((.(....).))).) | -18.6 | 32.3
GGCTATTCGAAAGAAGCC (((..(((....)))))) | -25.2 | 37.7
GGCTCACGAAAGTGTGCC (((.(((....))).))) | -30.8 | 64.3
GGCTCAGGAAACTAAGCC ((((.((....)).)))) | -29.1 | 39
GGCTCAGGAAACTGGGCC (((.(((....))).))) | -43.7 | 58.3
GGCTCCCGAAAGGGGCC (((.(((....)))))) | -30.1 | 68
GGCTCCGAAAGGACCGCC ((((((....)))..))) | -19.8 | 53.3
GGCTCCGAAAGGAGAGCC ((((((....)))..))) | -20.7 | 55.6
GGCTCCGAAAGGATTGCC ((((((....)))..))) | -19.6 | 48.7
GGCTCGGGAAACCGAGTC (.(((((....))))).) | -29.9 | 61.5
GGCTCGGGAAACTGAGCC (((((.(....).))))) | -61.1 | 61.4
GGCTCTCGAAAGAGGCC (((.(((....)))))) | -43 | 56.9
GGCTCTGGAAACAGGGTC (.(.(((....))).).) | -29.6 | 37.5
GGCTCTGGAAACGGAGTC (.(((.(....).))).) | -30.2 | 40
GGCTGACGAAAGTCCGCC (((.(((....))).))) | -36.6 | 58.6
GGCTGAGCGAAAGCTGCC (((..(((....)))))) | -20 | 51.6
GGCTGCCCGAAAGGGGCC (((..(((....)))))) | -13.7 | 47.6
GGCTGCGAAAGCAAAGCC ((((((....)))..))) | -24.7 | 61.3
GGCTGCGAAAGCAACGCC ((((((....)))..))) | -22.1 | 56.6
GGCTGCGAAAGCAGAGCC ((((((....)))..))) | -16.3 | 60.1
GGCTGCGAAAGCAGTGCC ((((((....)))..))) | -12.1 | 51.7
GGCTGCGGAAACGCAGTC (.(((((....))))).) | -22.4 | 66.1
GGCTGGCCGAAAGGCGCC (((..(((....)))))) | -16.4 | 61

Sequence | folding enthalpy [1] [kcal/mol] | Tm [2] [°C]
GGCTGTCGAAAGACGCC (((.(((....)))))) | -31.2 | 61.1
GGCTGTGGAAACACAACC ((.((((....)))).)) | -31.5 | 44.4
GGCTGTGGAAACGCAGCC (((((.(....).))))) | -48.6 | 63.4
GGCTGTGGAAACGCAGTC (.(((.(....).))).) | -23.4 | 42.4
GGCTGTTCGAAAGAAGCC (((..(((....)))))) | -20.9 | 38.2
GGCTTACGAAAGTACGCC (((.(((....))).))) | -48 | 52.9
GGCTTAGCGAAAGCTGCC (((..(((....)))))) | -23 | 52.5
GGCTTAGGAAACCAAGCC (((((.(....).))))) | -31.4 | 47.4
GGCTTATCGAAAGATGCC (((..(((....)))))) | -24.1 | 39.8
GGCTTCACGAAAGTGGCC (((..(((....)))))) | -19.6 | 45.2
GGCTTCGAAAGAAAGCC ((((((....))).))) | -38.1 | 55
GGCTTCGAAAGAAAGGCC ((((((....)))..))) | -26 | 43.4
GGCTTCGAAAGAACTGCC ((((((....)))..))) | -21.5 | 36.7
GGCTTCGAAAGAATGCC ((((((....))).))) | -27.9 | 50.7
GGCTTCGAAAGAATTGCC ((((((....)))..))) | -23.3 | 35.4
GGCTTGGGAAACCGAGCC ((((.((....)).)))) | -54.1 | 58.5
GGCTTGGGAAACTAAGCC (((((.(....).))))) | -45.5 | 52.2
GGCTTGGGAAACTGAGCC ((((..(....)..)))) | -32.9 | 45.7
GGCTTTCCGAAAGGAGCC (((..(((....)))))) | -24.5 | 45.2
GGCTTTCGAAAGAAGCC (((.(((....)))))) | -41.6 | 52.8
GGCTTTGAAAAAAGCC ((((((....)))))) | -38.5 | 57.6
GGGAAACCGAAAGGTCCC (((..(((....)))))) | -19.7 | 46.6
